Assay results from ChEMBL document CHEMBL1649387, “Synthesis and evaluation of quinonoid compounds against tumor cell lines” (Eur J Med Chem, 2011).
Activity calls are given as the source filed them. The calls are words filed in the database; no cut-off is given here.

Legend:
HL-60 [1] = test: Induction of apoptosis in human HL60 cells assessed as cell viability at 5 uM after 24 hrs by trypan blue exclusion assay; type: functional, cell-based
How it was run: (§1)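 Cells incubated 24 h, with or without 24 h pretreatment with 5 mM NAC. Viability determined by trypan blue dye exclusion.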

SF-295 [2] = test: Genotoxicity in human SF295 cells assessed as DNA strand breaks at 5 uM after 24 hrs by comet assay in presence of […]; type: functional, cell-based
How it was run: (§2)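 Cells treated 24 h, with or without 24 h pretreatment with 5 mM NAC. Cells embedded in 0.75% low-melt agarose and lysed (pH 10.0, 4 °C, ≥1 h). DNA unwound 20 min in 300 mM NaOH/1 mM EDTA (pH >13), then electrophoresed 20 min at 0.86 V/cm and stained with ethidium bromide. 100 cells scored visually into classes 0–4 to give damage index.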

HCT-8 [3] = test: Induction of lipid peroxidation in human HCT8 cells assessed as increase in TBARS formation at 5 uM after 24 hrs in presence of […]; type: functional, cell-based
How it was run: (§3)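 Cells treated 24 h, with or without 24 h pretreatment with 5 mM NAC. Cells lysed with Tris-HCl (15 mM, 1 h) and heated with TCA/HCl/thiobarbituric acid for 15 min at 100 °C, then centrifuged. TBARS read at 532 nm against hydrolyzed 1,1,3,3-tetramethoxypropane standard and normalized to protein.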

MDA-MB-435 [4] = test: Genotoxicity in human MDA-MB-435 cells assessed as DNA strand breaks at 5 uM after 24 hrs by comet assay; type: functional, cell-based; how it was run: as §2
HCT-8 [5] = test: Induction of apoptosis in human HCT8 cells assessed as cell viability at 5 uM after 24 hrs by trypan blue exclusion assay in presence of […]; type: functional, cell-based; how it was run: as §1
HL-60 [6] = test: Cytotoxicity against human HL60 cells after 72 hrs by MTT assay; type: functional, cell-based; settings: HL-60, 72 h
HCT-8 [7] = test: Cytotoxicity against human HCT8 cells after 72 hrs by MTT assay; type: functional, cell-based; settings: HCT-8, 72 h
HL-60 [8] = test: Induction of lipid peroxidation in human HL60 cells assessed as increase in TBARS formation at 5 uM after 24 hrs in presence of […]; type: functional, cell-based; how it was run: as §3
SF-295 [9] = test: Induction of lipid peroxidation in human SF295 cells assessed as increase in TBARS formation at 5 uM after 24 hrs in presence of […]; type: functional, cell-based; how it was run: as §3
MDA-MB-435 [10] = test: Induction of apoptosis in human MDA-MB-435 cells assessed as cell viability at 5 uM after 24 hrs by trypan blue exclusion assay in presence of […]; type: functional, cell-based; how it was run: as §1
MDA-MB-435 [11] = test: Induction of lipid peroxidation in human MDA-MB-435 cells assessed as increase in TBARS formation at 5 uM after 24 hrs; type: functional, cell-based; how it was run: as §3
HL-60 [12] = test: Induction of lipid peroxidation in human HL60 cells assessed as increase in TBARS formation at 5 uM after 24 hrs; type: functional, cell-based; how it was run: as §3
SF-295 [13] = test: Induction of apoptosis in human SF295 cells assessed as cell viability at 5 uM after 24 hrs by trypan blue exclusion assay; type: functional, cell-based; how it was run: as §1
HL-60 [14] = test: Genotoxicity in human HL60 cells assessed as DNA strand breaks at 5 uM after 24 hrs by comet assay in presence of […]; type: functional, cell-based; how it was run: as §2
MDA-MB-435 [15] = test: Induction of lipid peroxidation in human MDA-MB-435 cells assessed as increase in TBARS formation at 5 uM after 24 hrs in presence of […]; type: functional, cell-based; how it was run: as §3
HL-60 [16] = test: Genotoxicity in human HL60 cells assessed as DNA strand breaks at 5 uM after 24 hrs by comet assay; type: functional, cell-based; how it was run: as §2
SF-295 [17] = test: Cytotoxicity against human SF295 cells after 72 hrs by MTT assay; type: functional, cell-based; settings: SF-295, 72 h
HCT-8 [18] = test: Induction of lipid peroxidation in human HCT8 cells assessed as increase in TBARS formation at 5 uM after 24 hrs; type: functional, cell-based; how it was run: as §3
MDA-MB-435 [19] = test: Genotoxicity in human MDA-MB-435 cells assessed as DNA strand breaks at 5 uM after 24 hrs by comet assay in presence of […]; type: functional, cell-based; how it was run: as §2
SF-295 [20] = test: Induction of lipid peroxidation in human SF295 cells assessed as increase in TBARS formation at 5 uM after 24 hrs; type: functional, cell-based; how it was run: as §3
MDA-MB-435 [21] = test: Cytotoxicity against human MDA-MB-435 cells after 72 hrs by MTT assay; type: functional, cell-based; settings: MDA-MB-435, 72 h
HCT-8 [22] = test: Genotoxicity in human HCT8 cells assessed as DNA strand breaks at 5 uM after 24 hrs by comet assay in presence of […]; type: functional, cell-based; how it was run: as §2
SF-295 [23] = test: Induction of apoptosis in human SF295 cells assessed as cell viability at 5 uM after 24 hrs by trypan blue exclusion assay in presence of […]; type: functional, cell-based; how it was run: as §1
HCT-8 [24] = test: Induction of apoptosis in human HCT8 cells assessed as cell viability at 5 uM after 24 hrs by trypan blue exclusion assay; type: functional, cell-based; how it was run: as §1
MDA-MB-435 [25] = test: Induction of apoptosis in human MDA-MB-435 cells assessed as cell viability at 5 uM after 24 hrs by trypan blue exclusion assay; type: functional, cell-based; how it was run: as §1
SF-295 [26] = test: Genotoxicity in human SF295 cells assessed as DNA strand breaks at 5 uM after 24 hrs by comet assay; type: functional, cell-based; how it was run: as §2
HL-60 [27] = test: Induction of apoptosis in human HL60 cells assessed as cell viability at 5 uM after 24 hrs by trypan blue exclusion assay in presence of […]; type: functional, cell-based; how it was run: as §1
HCT-8 [28] = test: Genotoxicity in human HCT8 cells assessed as DNA strand breaks at 5 uM after 24 hrs by comet assay; type: functional, cell-based; how it was run: as §2
SF-295 [29] = test: DNA damage index, DNA damage in human SF295 cells to DNA damage in human HL60 cells with FPG/ENDO3 DNA repair enzymes; type: functional
How it was run: (§4)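 Cells treated 12 h, then alkaline comet slides washed in enzyme buffer (40 mM HEPES, 100 mM KCl, 0.5 mM Na2EDTA, 0.2 mg/mL BSA, pH 8.0). Slides then incubated with FPG (30 min, 37 °C) or ENDOIII (45 min, 37 °C). Enzyme-sensitive sites = total breaks minus buffer-only breaks. 100 cells scored per group. NAC pretreatment 5 mM. Mean ± S.E.M. of three experiments.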

HCT-8 [30] = test: DNA damage index, DNA damage in human HCT8 cells to DNA damage in human HL60 cells with FPG/ENDO3 DNA repair enzymes in presence of […]; type: functional; how it was run: as §4
HL-60 [31] = test: DNA damage index, DNA damage in human HL60 cells to DNA damage in human HL60 cells with FPG/ENDO3 DNA repair enzymes; type: functional; how it was run: as §4
SF-295 [32] = test: DNA damage index, DNA damage in human SF295 cells to DNA damage in human HL60 cells with FPG/ENDO3 DNA repair enzymes in presence of […]; type: functional; how it was run: as §4
PBMC = test: Cytotoxicity against human PBMC cells after 72 hrs by Alamar Blue assay; type: cell-based
MDA-MB-435 [33] = test: DNA damage index, DNA damage in human MDA-MB-435 cells to DNA damage in human HL60 cells with FPG/ENDO3 DNA repair enzymes; type: functional; how it was run: as §4
MDA-MB-435 [34] = test: DNA damage index, DNA damage in human MDA-MB-435 cells to DNA damage in human HL60 cells with FPG/ENDO3 DNA repair enzymes in presence of […]; type: functional; how it was run: as §4
HCT-8 [35] = test: DNA damage index, DNA damage in human HCT8 cells to DNA damage in human HL60 cells with FPG/ENDO3 DNA repair enzymes; type: functional; how it was run: as §4
HL-60 [36] = test: DNA damage index, DNA damage in human HL60 cells to DNA damage in human HL60 cells with FPG/ENDO3 DNA repair enzymes in presence of […]; type: functional; how it was run: as §4
HL-60 [37] = test: Induction of apoptosis in human HL60 cells assessed as apoptotic nuclei at 5 uM after 24 hrs by acridine orange/ethidium bromide staining based fluorescence microscopy in presence of 1-bromoheptane; type: functional
How it was run: (§5)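 Cells exposed 24 h, with or without 24 h pretreatment with 1-bromoheptane. Cell suspension mixed with acridine orange/ethidium bromide (each 100 in PBS) and spread on slide. 300 cells counted per point by fluorescence microscopy to give % apoptotic cells. Mean ± S.E.M. of three experiments.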

MDA-MB-435 [38] = test: Induction of apoptosis in human MDA-MB-435 cells assessed as apoptotic nuclei at 5 uM after 24 hrs by acridine orange/ethidium bromide staining based fluorescence microscopy; type: functional; how it was run: as §5
HCT-8 [39] = test: Induction of apoptosis in human HCT8 cells assessed as apoptotic nuclei at 5 uM after 24 hrs by acridine orange/ethidium bromide staining based fluorescence microscopy; type: functional; how it was run: as §5
HCT-8 [40] = test: Induction of apoptosis in human HCT8 cells assessed as apoptotic nuclei at 5 uM after 24 hrs by acridine orange/ethidium bromide staining based fluorescence microscopy in presence of 1-bromoheptane; type: functional; how it was run: as §5
MDA-MB-435 [41] = test: Induction of apoptosis in human MDA-MB-435 cells assessed as apoptotic nuclei at 5 uM after 24 hrs by acridine orange/ethidium bromide staining based fluorescence microscopy in presence of 1-bromoheptane; type: functional; how it was run: as §5
SF-295 [42] = test: Induction of apoptosis in human SF295 cells assessed as apoptotic nuclei at 5 uM after 24 hrs by acridine orange/ethidium bromide staining based fluorescence microscopy in presence of 1-bromoheptane; type: functional; how it was run: as §5
SF-295 [43] = test: Induction of apoptosis in human SF295 cells assessed as apoptotic nuclei at 5 uM after 24 hrs by acridine orange/ethidium bromide staining based fluorescence microscopy; type: functional; how it was run: as §5
HL-60 [44] = test: Induction of apoptosis in human HL60 cells assessed as apoptotic nuclei at 5 uM after 24 hrs by acridine orange/ethidium bromide staining based fluorescence microscopy; type: functional; how it was run: as §5

Compound	Activity (HL-60 [1])	Activity (SF-295 [2])	Activity (HCT-8 [3])	Activity (MDA-MB-435 [4])	Activity (HCT-8 [5])	IC50 (HL-60 [6]) [nM]	IC50 (HCT-8 [7]) [nM]	Activity (HL-60 [8])	Activity (SF-295 [9])	Activity (MDA-MB-435 [10])	Activity (MDA-MB-435 [11])	Activity (HL-60 [12])	Activity (SF-295 [13])	Activity (HL-60 [14])	Activity (MDA-MB-435 [15])	IC50 (SF-295 [17]) [nM]	Activity (HCT-8 [18])	Activity (SF-295 [20])	IC50 (MDA-MB-435 [21]) [nM]	IC50 (PBMC) [nM]	also measured
CC1(C)OC2=C(C(=O)C(=O)c3ccccc32)[C@H](n2cc(-c3ccccc3)nn2)[C@H]1Br	Active	inactive	inactive	Active	inactive	1010	1370	inactive	inactive	inactive	Active	Active	Active	inactive	inactive	1550	Active	Active	1220		Activity (HL-60 [16]): Active; Activity (MDA-MB-435 [19]): inactive; Activity (HCT-8 [22]): inactive; Activity (SF-295 [23]): inactive; Activity (HCT-8 [24]): Active; Activity (MDA-MB-435 [25]): Active; Activity (SF-295 [26]): Active; Activity (HL-60 [27]): inactive; Activity (HCT-8 [28]): Active
CC1(C)CC2=C(O1)c1ccccc1C(=O)C2=O [NOR-BETA-LAPACHONE]			inactive					inactive	inactive		Active	Active			inactive		Active	Active		> 21900	Ratio (SF-295 [29]): 63.81; Ratio (HCT-8 [30]): 10.48; Ratio (HL-60 [31]): 67.19; Ratio (SF-295 [32]): 9.18; Ratio (MDA-MB-435 [33]): 78.52; Ratio (MDA-MB-435 [34]): 7.49; Ratio (HCT-8 [35]): 63.25; Ratio (HL-60 [36]): 12.36
O=C1c2ccccc2C(=O)c2c1ccc1nc(-c3cccc(O)c3)[nH]c21						> 14700	> 14700									> 14700			> 14700	> 14700	Activity (HL-60 [37]): 8.17%; Activity (MDA-MB-435 [38]): 12.51%; Activity (HCT-8 [39]): 12.73%; Activity (HCT-8 [40]): 7.25%; Activity (MDA-MB-435 [41]): 13.75%; Activity (SF-295 [42]): 9.66%; Activity (SF-295 [43]): 13.51%; Activity (HL-60 [44]): 10.49%
CC1(C)OC2=C(C(=O)C(=O)c3ccccc32)[C@H](n2cc(-c3ccc(F)cc3)nn2)[C@H]1Br	Active	inactive	inactive	Active	inactive	1200	2260	inactive	inactive	inactive	Active	Active	Active	inactive	inactive	1760	Active	Active	1200	3370	Activity (HL-60 [16]): Active; Activity (MDA-MB-435 [19]): inactive; Activity (HCT-8 [22]): inactive; Activity (SF-295 [23]): inactive; Activity (HCT-8 [24]): Active; Activity (MDA-MB-435 [25]): Active; Activity (SF-295 [26]): Active; Activity (HL-60 [27]): inactive; Activity (HCT-8 [28]): Active
